Measurements from different studies.
Lines come from different studies, so protocols differ.
Medium: plasma

SMILES | test system | setting | AUC(0-t)
O=C(O)C[C@H](O)C[C@H](O)/C=C/c1c(C2CC2)nc2ccccc2c1-c1ccc(F)cc1 | human | oral, 2 mg, single dose, fasted, healthy volunteers, tablet | 243 ng·h/mL
CCNCCCNC/C=C\CNCCCNCC | human | intravenous, 150 mg, patients, infusion | 473 ng·h/mL
CCOc1cc2ncc(C#N)c(Nc3ccc(OCc4ccccn4)c(Cl)c3)c2cc1NC(=O)/C=C/[C@H]1CCCN1C | human | oral, 80 mg, single dose | 357 ng·h/mL
CO[C@@H]1[C@H](OC(=O)N2CC(CCN3CCOCC3)C2)CC[C@]2(CO2)[C@H]1[C@@]1(C)O[C@@H]1CC=C(C)C | human | subcutaneous, 1.2 mg, single dose, healthy volunteers | 5.45 ng·h/mL
C[C@@H](Oc1ccc(S(C)(=O)=O)cc1C(=O)N1C[C@@H]2C[C@]2(c2cc(C(F)(F)F)on2)C1)C(F)(F)F | human | oral, 25 mg | 12 µM·h
COc1ccc(-n2nc(C(N)=O)c3c2C(=O)N(c2ccc(N4CCCCC4=O)cc2)CC3)cc1 | human | oral, 10 mg, single dose, healthy volunteers | 2480 ng·h/mL
NS(=O)(=O)c1ccc(NC(=O)Nc2ccc(F)cc2)cc1 | human | oral, 2000 mg, multiple doses, once daily | 180000 ng·h/mL
COC(=O)N[C@@H](C)CNc1nccc(-c2cn(C(C)C)nc2-c2cc(Cl)cc(NS(C)(=O)=O)c2F)n1 | human | oral, 50 mg, single dose | 1900 ng·h/mL
CNC(=O)c1ccccc1Sc1ccc2c(/C=C/c3ccccn3)n[nH]c2c1 | human | oral, 5 mg, single dose, fasted, healthy volunteers | 194 ng·h/mL
COc1ccc([C@@H]2CN(C(=O)[C@@H](O)CO)C[C@@]2(C)[C@@H](C)O)cc1OC1CN(c2ccc(C)cn2)C1 | human | oral, 0.1 mg, single dose, healthy volunteers | 52.7 ng·h/mL
OC[C@H]1O[C@@H](c2ccc(Cl)c(Cc3ccc(O[C@H]4CCOC4)cc3)c2)[C@H](O)[C@@H](O)[C@@H]1O | human | oral, 100 mg, single dose | 20 µM·h
C#Cc1cccc(Nc2ncnc3cc(OCCOC)c(OCCOC)cc23)c1 | human | oral, 50 mg, patients | 12.5 µM·h
COc1cc2c(Nc3ccc(Br)cc3F)ncnc2cc1OCC1CCN(C)CC1 | human | oral, 85 mg/m², multiple doses, patients | 15500 ng·h/mL
Cc1nc(NC(=O)N2CCC[C@H]2C(N)=O)sc1-c1ccnc(C(C)(C)C(F)(F)F)c1 | human | oral, 270 mg, patients | 25300 ng·h/mL
C[C@@H](Oc1ccc(S(C)(=O)=O)cc1C(=O)N1C[C@@H]2C[C@]2(c2cc(C(F)(F)F)on2)C1)C(F)(F)F | human | oral, 25 mg, fasted, tablet | 8.7 µM·h
C[C@@H](c1ccc2nccn2c1)n1nnc2ncc(-c3cnn(C)c3)nc21 | human | oral, 200 mg | 3980 ng·h/mL
C[C@@]1(c2cc(NC(=O)c3ccc(C#N)cn3)ccc2F)C=CSC(N)=N1 | human | oral, 150 mg, single dose | 14300 ng·h/mL
CO[C@H]1CC[C@H](N2C(=O)CNc3ncc(-c4ccc(C(C)(C)O)nc4)nc32)CC1 | human | oral, 30 mg, multiple doses, patients | 1440 ng·h/mL
C[C@@H](Nc1cc(F)cc(F)c1)c1cc(C(=O)N(C)C)cc2c(=O)cc(N3CCOCC3)oc12 | human | oral, 30 mg, single dose, patients | 599 ng·h/mL
CCO[C@H]1CCN(Cc2c(OC)cc(C)c3[nH]ccc23)[C@H](c2ccc(C(=O)O)cc2)C1 | human | oral, 100 mg, multiple doses, twice daily, patients | 11900 ng·h/mL
COc1cc2c(cc1OC)CN(CCc1ccc(NC(=O)c3cc(OC)c(OC)cc3NC(=O)c3cnc4ccccc4c3)cc1)CC2 | human | intravenous, 1 mg/kg, patients | 5.4 µM·h
O=C(/C=C/c1cccc(S(=O)(=O)Nc2ccccc2)c1)NO | human | intravenous, 2000 mg/m², patients | 85200 ng·h/mL
Oc1cc(O)c2c(c1)O[C@@H](c1ccc(O)c(O)c1)[C@@H](O)C2 | human | oral, 10 mg, single dose | 4.6 ng·h/mL
CC(C)(O)c1ccccc1-c1ccc2[nH]c(/C=C/c3ccc(C(F)(F)F)cc3)nc2c1 | male human | oral, 5 mg, single dose, fasted | 350 ng·h/mL
FC(F)(F)c1ccc(CNc2ccc(Cc3c[nH]c4ncc(Cl)cc34)cn2)cn1 | human | oral, 800 mg, multiple doses, patients | 22300 ng·h/mL
CC(C)n1cc(C#N)c2cc(-n3cc(C(=O)O)cn3)ccc21 | male human | oral, 600 mg, single dose, fasted, healthy volunteers | 98800 ng·h/mL
COc1cc(N2CCC(N3CCN(C)CC3)CC2)ccc1Nc1ncnc(Nc2ccccc2S(=O)(=O)C(C)C)n1 | human | oral, 325 mg, multiple doses, patients | 23100 ng·h/mL
CCCCC1=NC2(CCCC2)C(=O)N1Cc1ccc(-c2ccccc2S(=O)(=O)Nc2noc(C)c2C)c(COCC)c1 | human | oral, 800 mg, single dose, fed, healthy volunteers, tablet | 169000 ng·h/mL
Nc1cc(C(F)(F)F)c(-c2cc(N3CCOCC3)nc(N3CCOCC3)n2)cn1 | human | oral, 25 mg/day, patients | 2060 ng·h/mL
COCCOc1cnc2ccn([C@H](C)c3nnc4c(F)cc(-c5cnn(C)c5)cn34)c(=O)c2c1 | human | oral, 25 mg, multiple doses, once daily, patients | 5990 ng·h/mL
